In assay [1] the target is T1, Neutrophil elastase (Homo sapiens) (UniProt P08246).
T1 sequence (whole entry): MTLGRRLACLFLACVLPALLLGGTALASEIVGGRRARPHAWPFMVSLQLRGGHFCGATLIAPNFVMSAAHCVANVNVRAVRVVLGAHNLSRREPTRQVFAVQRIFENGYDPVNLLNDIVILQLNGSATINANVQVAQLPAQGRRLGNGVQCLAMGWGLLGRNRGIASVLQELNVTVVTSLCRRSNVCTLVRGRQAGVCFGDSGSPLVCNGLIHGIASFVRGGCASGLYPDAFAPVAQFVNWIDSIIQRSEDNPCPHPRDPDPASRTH
Briefly: Ratio of Kinact to Ki for human neutrophil elastase. In short, it runs like this: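 Progress-curve method: 10 nM HNE, MeOSuc-AAPV p-nitroanilide (105 μM) and inhibitor at several inhibitor-to-enzyme ratios in 0.1 M HEPES/0.5 M NaCl, pH 7.25, 2.5% DMSO. p-Nitroaniline release was monitored continuously at 410 nm. kobs came from nonlinear fitting of absorbance versus time; kinact/KI = kobs/[I], corrected for substrate concentration. Determined in duplicate.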

The target of assay [2] is T1, Neutrophil elastase (Homo sapiens). Nature of the assay: Inhibition of human neutrophil elastase at 7 uM. The conditions noted are these: TDE = time-dependent effect. A digest of the protocol:
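HNE (700 nM) incubated with inhibitor (7 μM) in 0.1 M HEPES/0.5 M NaCl, pH 7.25, 1% DMSO, in a constant-temperature bath. Aliquots were taken at intervals and added to MeOSuc-Ala-Ala-Pro-Val p-nitroanilide. Residual activity was read as absorbance at 410 nm over 60 s and expressed as percent remaining activity versus time.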

Assay [3] addresses T2, Myeloblastin (Homo sapiens) (UniProt P24158).
T2 sequence (whole entry): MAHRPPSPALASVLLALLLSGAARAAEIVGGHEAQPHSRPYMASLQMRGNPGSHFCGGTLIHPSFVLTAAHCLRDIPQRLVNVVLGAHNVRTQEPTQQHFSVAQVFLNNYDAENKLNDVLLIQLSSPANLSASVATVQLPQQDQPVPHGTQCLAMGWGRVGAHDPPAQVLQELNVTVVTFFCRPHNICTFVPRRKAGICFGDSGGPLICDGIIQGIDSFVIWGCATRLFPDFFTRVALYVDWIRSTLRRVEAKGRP
Nature of the assay: Inhibition of human neutrophil proteinase 3 assessed as residual activity at 8.62. In short, it runs like this: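 Human proteinase 3 (final 34.5 nM) was added with DTNB to 0.1 M HEPES/0.5 M NaCl, pH 7.25, containing inhibitor (final 8.62 μM, from DMSO) and Boc-Ala-Ala-NVa-SBzl. Absorbance at 410 nm was followed for 2 min against a DMSO-only hydrolysis control. % remaining activity = (v/vo)×100, mean of duplicate or triplicate runs.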

The source made the active and inactive calls. The rule behind the calls is not given here.

For `CC(C)C[C@H]1C(=O)N(COC(=O)Cc2ccccc2Nc2c(Cl)cccc2Cl)S(=O)(=O)N1C`, the Ratio in assay [1] was found to be 981000. For the same compound, in assay [2], the inhibition entry is “tde”. In addition, in assay [3], the percent remaining activity result was “inactive”.

Turning to `CC(C)Cc1ccc(C(C)C(=O)OCN2C(=O)[C@H](CC(C)C)N(Cc3ccccc3)S2(=O)=O)cc1` (some centres undefined), the Ratio in assay [1] was determined as 1580. For the same compound, in assay [3], the percent remaining activity entry was “inactive”.

`CC(C)C[C@H]1C(=O)N(COC(=O)CCc2ccccc2)S(=O)(=O)N1Cc1ccccc1`: the Ratio in assay [1] was found to be 3200. Also, in assay [3], the percent remaining activity result was “inactive”.

Turning to `CC(C)C[C@H]1C(=O)N(COC(=O)CCc2ccccc2)S(=O)(=O)N1C`, the Ratio in assay [1] was determined as 296000. In addition, the percent remaining activity entry in assay [3] is “inactive”.

With `CC(C)C[C@H]1C(=O)N(COC(=O)c2ccccc2O)S(=O)(=O)N1C`, in assay [1], the Ratio came out at 336000. The percent remaining activity result in assay [3] was “inactive”.

For the compound `CC(C)C[C@H]1C(=O)N(COC(=O)Cc2ccccc2)S(=O)(=O)N1C`, the Ratio in assay [1] was 357000. Further, the percent remaining activity entry in assay [3] was “inactive”.

Turning to `CC(C)C[C@H]1C(=O)N(COC(=O)C(C)c2ccc(Oc3ccccc3)cc2)S(=O)(=O)N1C` (some centres undefined), the Ratio in assay [1] worked out at 501000. Further, the percent remaining activity result in assay [3] was “inactive”.

In the case of `CC(C)C[C@H]1C(=O)N(COC(=O)C(C)c2ccc(C(=O)c3ccccc3)cc2)S(=O)(=O)N1C` (some centres undefined), the Ratio in assay [1] turned out to be 540000. Also, the percent remaining activity result in assay [3] is “inactive”.

`CC(C)C[C@H]1C(=O)N(COC(=O)c2ccccc2O)S(=O)(=O)N1Cc1ccccc1`: in assay [1], the Ratio was 1.09e+06. In assay [3], the percent remaining activity entry is “inactive”.

Consider `CC(C)C[C@H]1C(=O)N(COC(=O)Cc2ccccc2Nc2c(Cl)cccc2Cl)S(=O)(=O)N1Cc1ccccc1`, for which the Ratio in assay [1] amounted to 1330. Besides, the inhibition result in assay [2] was “tde”. Besides, the percent remaining activity result in assay [3] was “inactive”.

As for `CC(C)C[C@H]1C(=O)N(COC(=O)C(C)c2ccc(C(=O)c3ccccc3)cc2)S(=O)(=O)N1Cc1ccccc1` (some centres undefined), the Ratio in assay [1] came out at 31000. In addition, the percent remaining activity result in assay [3] was “inactive”.

For the compound `CC(=O)Oc1ccccc1C(=O)OCN1C(=O)[C@H](CC(C)C)N(C)S1(=O)=O`, the Ratio in assay [1] was 419000. Further, the percent remaining activity result in assay [3] is “inactive”.

As for `CC(=O)Oc1ccccc1C(=O)OCN1C(=O)[C@H](CC(C)C)N(Cc2ccccc2)S1(=O)=O`, the Ratio in assay [1] amounted to 1.06e+06. Moreover, in assay [3], the percent remaining activity entry is “inactive”.

On to `CC(C)C[C@H]1C(=O)N(COC(=O)Cc2ccccc2)S(=O)(=O)N1Cc1ccccc1`, for which, in assay [1], the Ratio is 63800. Also, the percent remaining activity result in assay [3] is “inactive”.

`CC(C)C[C@H]1C(=O)N(COC(=O)C(C)c2ccc(Oc3ccccc3)cc2)S(=O)(=O)N1Cc1ccccc1` (some centres undefined): the Ratio in assay [1] worked out at 1770. Moreover, the percent remaining activity entry in assay [3] is “inactive”.

As for `CC(C)Cc1ccc(C(C)C(=O)OCN2C(=O)[C@H](CC(C)C)N(C)S2(=O)=O)cc1` (some centres undefined), the Ratio in assay [1] is 201000. Further, the percent remaining activity result in assay [3] was “inactive”.
